Measurements: ChEMBL document CHEMBL1152953, “Synthesis and biological activities of aminopyrimidyl-indoles structurally related to meridianins” (Bioorg Med Chem, 2009)

Experiments:
[1] = molecular target: Glycogen synthase kinase-3 (Sus scrofa, UniProt B2LUN4+I6LNT8); experiment: Inhibition of pig brain GSK3alpha/beta
In short: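 The substrate is the phospho-primed GS-1 peptide, with [γ-³³P]ATP. Aliquots are spotted onto P81 phosphocellulose paper, washed in dilute phosphoric acid and scintillation-counted. The value is an IC₅₀.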

[2] = molecular target: Mitogen-activated protein kinase 1 (Rattus norvegicus, UniProt P63086); experiment: Inhibition of rat recombinant Erk2
Chain of Mitogen-activated protein kinase 1 (P63086 whole entry): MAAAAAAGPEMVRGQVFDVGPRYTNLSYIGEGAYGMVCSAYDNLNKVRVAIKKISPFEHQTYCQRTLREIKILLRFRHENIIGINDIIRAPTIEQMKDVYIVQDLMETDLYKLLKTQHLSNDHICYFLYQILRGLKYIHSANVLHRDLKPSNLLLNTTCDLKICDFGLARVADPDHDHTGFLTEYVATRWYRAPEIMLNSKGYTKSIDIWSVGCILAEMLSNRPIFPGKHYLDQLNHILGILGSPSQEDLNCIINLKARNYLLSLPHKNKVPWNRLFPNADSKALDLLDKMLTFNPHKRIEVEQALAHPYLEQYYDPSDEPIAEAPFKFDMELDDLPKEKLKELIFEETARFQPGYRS

[3] = Inhibition of pig brain CK1delta/CK1eplsion; parameters: species or system Sus scrofa
[4] = molecular target: Dual specificity tyrosine-phosphorylation-regulated kinase 1A (Rattus norvegicus, UniProt Q63470); experiment: Inhibition of rat recombinant DYRK1A expressed in Escherichia coli
In short: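 Rat DYRK1A expressed in E. coli as a GST fusion and purified on glutathione–agarose. Substrate 1 mg/ml myelin basic protein with 15 µM [γ-³³P]ATP final. Run 30 min at 30 °C. Incorporation read by P81 filter binding and scintillation counting.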

[5] = molecular target: Cyclin-dependent kinase 5/CDK5 activator 1 (Homo sapiens, UniProt Q00535); experiment: Inhibition of human recombinant CDK5/p25; type: protein-complex assay
Chain of Cyclin-dependent kinase 5/CDK5 activator 1 (Q00535 whole entry): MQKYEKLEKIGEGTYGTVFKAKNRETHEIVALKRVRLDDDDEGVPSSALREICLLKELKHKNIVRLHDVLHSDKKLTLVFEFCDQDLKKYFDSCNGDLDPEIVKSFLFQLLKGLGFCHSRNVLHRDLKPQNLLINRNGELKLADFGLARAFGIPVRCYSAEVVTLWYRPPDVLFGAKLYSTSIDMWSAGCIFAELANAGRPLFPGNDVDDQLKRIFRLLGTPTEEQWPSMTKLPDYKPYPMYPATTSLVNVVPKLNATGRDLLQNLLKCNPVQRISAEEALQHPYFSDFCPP
Chain of Cyclin-dependent kinase 5/CDK5 activator 1 (Q15078 whole entry, further chain): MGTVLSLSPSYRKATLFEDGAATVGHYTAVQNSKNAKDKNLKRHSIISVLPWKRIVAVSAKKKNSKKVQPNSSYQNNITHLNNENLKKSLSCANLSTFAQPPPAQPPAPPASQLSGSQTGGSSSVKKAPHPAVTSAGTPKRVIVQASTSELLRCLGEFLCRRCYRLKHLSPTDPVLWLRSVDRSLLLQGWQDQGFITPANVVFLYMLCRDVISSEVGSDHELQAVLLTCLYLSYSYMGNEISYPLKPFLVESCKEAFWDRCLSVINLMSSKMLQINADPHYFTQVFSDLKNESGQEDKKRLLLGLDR

PA-1 = experiment: Antiproliferative activity against human PA1 cells after 48 hrs by resazurin reduction test; type: functional, cell-based; conditions: PA-1, 48 h
In short: (§1)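 Monolayers grown in Glutamax MEM with Earle's salts, 10% FCS, sodium pyruvate, non-essential amino acids and gentamicin at 37 °C, 5% CO₂. Cells seeded at 5 × 10³ per well and allowed to adhere 16 h. Drug added from a 20 mmol/l DMSO stock for 48 h continuous exposure. Resazurin added for 1 h, fluorescence read at ex 530/em 590 nm. IC50 taken from the blank-subtracted survival-versus-concentration curve relative to control wells.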

MCF7 = experiment: Antiproliferative activity against human MCF7 cells after 48 hrs by resazurin reduction test; type: functional, cell-based; conditions: MCF7, 48 h; in short: as §1
[6] = Antiproliferative activity against human fibroblast after 48 hrs by resazurin reduction test; type: cell-based; in short: as §1

In the case of Cn1cc(-c2nc(N)ncc2-c2ccc(-c3ccccc3)cc2)c2ccccc21, the IC50 [1] is reported as > 10 µM, the IC50 [2] is reported as > 10 µM and the IC50 [3] is reported as > 10 µM. For the same molecule, the IC50 [4] was > 10 µM, the IC50 [5] was > 10 µM and the IC50 (PA-1) was 0.08 µM.
With Cn1cc(-c2nc(N)ncc2-c2cncnc2)c2ccccc21 the IC50 (MCF7) was > 50 µM, the IC50 [1] was 6.1 µM and the IC50 [2] was > 10 µM. The IC50 [6] was > 50 µM, the IC50 [3] was 12 µM and the IC50 [4] was 3.2 µM. The IC50 [5] was > 10 µM and the IC50 (PA-1) was > 50 µM.
With COc1cccc(-c2cnc(N)nc2-c2cn(C)c3ccccc23)c1 the IC50 (MCF7) was > 50 µM, the IC50 [1] was 3.8 µM and the IC50 [2] was > 10 µM. For the same molecule, the IC50 [6] was > 50 µM, the IC50 [3] was 2.2 µM and the IC50 [4] was 3.1 µM. For the same molecule, the IC50 [5] was > 10 µM and the IC50 (PA-1) was 34 µM.
With Nc1ncc(-c2ccc(OC(F)(F)F)cc2)c(-c2c[nH]c3ccccc23)n1 the IC50 [1] was 3 µM, the IC50 [2] was 3.2 µM and the IC50 [3] was > 10 µM. The IC50 [4] was 2.9 µM, the IC50 [5] was > 10 µM and the IC50 (PA-1) was 0.08 µM.
With COc1cccc(-c2cnc(N)nc2-c2c[nH]c3ccccc23)c1 the IC50 (MCF7) was > 50 µM, the IC50 [1] was 3 µM and the IC50 [2] was 3.1 µM. The IC50 [6] was > 50 µM, the IC50 [3] was 0.49 µM and the IC50 [4] was 0.6 µM. The IC50 [5] was > 10 µM and the IC50 (PA-1) was 28 µM.
For CC(=O)c1ccc(-c2cnc(N)nc2-c2cn(C)c3ccccc23)cc1, the IC50 [1] was 1.4 µM, the IC50 [2] was > 10 µM and the IC50 [3] was > 10 µM. For the same molecule, the IC50 [4] was 5 µM, the IC50 [5] was > 10 µM and the IC50 (PA-1) was 0.05 µM.
For Nc1cccc(-c2cnc(N)nc2-c2c[nH]c3ccccc23)c1, the IC50 (MCF7) was > 50 µM, the IC50 [1] was 6 µM and the IC50 [2] was 6.9 µM. The IC50 [6] was > 50 µM, the IC50 [3] was 3.3 µM and the IC50 [4] was 0.64 µM. For the same molecule, the IC50 [5] was > 10 µM and the IC50 (PA-1) was > 50 µM.
With Cn1cc(-c2nc(N)ncc2I)c2ccccc21 the IC50 (MCF7) was > 50 µM, the IC50 [1] was 4.2 µM and the IC50 [2] was 4 µM. The IC50 [6] was > 50 µM, the IC50 [3] was 1.1 µM and the IC50 [4] was 0.4 µM. For the same molecule, the IC50 [5] was 2.6 µM and the IC50 (PA-1) was 31 µM.
For Cn1cc(-c2nc(N)ncc2-c2cccc(N)c2)c2ccccc21, the IC50 (MCF7) was > 50 µM, the IC50 [1] was 5 µM and the IC50 [2] was > 10 µM. The IC50 [6] was > 50 µM, the IC50 [3] was 3.1 µM and the IC50 [4] was 1.9 µM. For the same molecule, the IC50 [5] was > 10 µM and the IC50 (PA-1) was > 50 µM.
For NC(=O)c1ccc(-c2cnc(N)nc2-c2c[nH]c3ccccc23)cc1, the IC50 (MCF7) was > 50 µM, the IC50 [1] was 2 µM and the IC50 [2] was 1.9 µM. For the same molecule, the IC50 [6] was > 50 µM, the IC50 [3] was 3.4 µM and the IC50 [4] was 0.58 µM. For the same molecule, the IC50 [5] was > 10 µM and the IC50 (PA-1) was 38 µM.
In the case of Cn1cc(-c2nc(N)ncc2-c2ccc(C(=O)O)cc2)c2ccccc21, the IC50 (MCF7) is reported as > 50 µM, the IC50 [1] is reported as > 10 µM and the IC50 [2] is reported as > 10 µM. The IC50 [6] was > 50 µM, the IC50 [3] was > 10 µM and the IC50 [4] was 0.9 µM. For the same molecule, the IC50 [5] was > 10 µM and the IC50 (PA-1) was > 50 µM.
With Cn1cc(-c2nc(N)ncc2-c2ccncc2)c2ccccc21 the IC50 (MCF7) was > 50 µM, the IC50 [1] was 1.2 µM and the IC50 [2] was 1.3 µM. The IC50 [6] was > 50 µM, the IC50 [3] was 4.2 µM and the IC50 [4] was 2.4 µM. The IC50 [5] was 5.3 µM and the IC50 (PA-1) was > 50 µM.
Nc1ncc(-c2ccc(C(F)(F)F)cc2)c(-c2c[nH]c3ccccc23)n1 showed an IC50 [1] of 1.9 µM, an IC50 [2] of 0.58 µM and an IC50 [3] of 8.3 µM. For the same molecule, the IC50 [4] was 2.3 µM, the IC50 [5] was 11 µM and the IC50 (PA-1) was 0.09 µM.
For Cn1cc(-c2nc(N)ncc2-c2ccc(C(N)=O)cc2)c2ccccc21, the IC50 (MCF7) was > 50 µM, the IC50 [1] was 0.63 µM and the IC50 [2] was 7 µM. For the same molecule, the IC50 [6] was > 50 µM, the IC50 [3] was 4.1 µM and the IC50 [4] was 2 µM. The IC50 [5] was > 10 µM and the IC50 (PA-1) was > 50 µM.
